# High-throughput results from PubChem.
# FXIa inh 1536: factor XIa (human) inhibition. 220,000 tested, 0.14% active. P03951. inhibition, % at 5 µM. purified FXIa, Boc-Glu-Ala-Arg-AMC fluorogenic substrate;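 active = inhibition of at least 40%; inactive = inhibition below 40%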;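 also: fluorescence of freed AMC excited at 355 nm; 0% = enzyme without compound and 100% = no enzyme blank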
# FXIIa inh: factor XIIa (human) inhibition | inhibition, % at 5 µM | P00748 | purified FXIIa, Boc-QGR-AMC fluorogenic substrate, 2 h | 220,000 tested, 0.3% active; in the data active = inhibition above about 40%;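 also: 0% = enzyme with no compound and 100% = blank without enzyme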
# m-calpain inh: calpain II (pig) inhibition. purified calpain II, fluorogenic peptide substrate, 30 min. inhibition, % at 16 µM. 220,000 tested, 0.37% active. AID 1236;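 active = inhibition above about 50%, limit read from the data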
# KLK5 inh: blocks human kallikrein 5 protease activity | recombinant hK5, fluorogenic AMC substrate cleavage | inhibition, % at 5 µM | 210,000 tested, 0.59% active | AID 873;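 active = inhibition of 40% or more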;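 also: 0% = enzyme controls without compound and 100% = no-enzyme blanks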
# Thrombin inh: blocks human thrombin protease activity; 220,000 tested, 0.26% active; alpha-thrombin, Boc-VPR-AMC fluorogenic substrate cleavage; P00734; inhibition, % at 5 µM;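 active = inhibition at or above 40%; inactive = inhibition below 40%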;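 also: 0% = enzyme with no compound and 100% = wells without enzyme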
#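 System – human alpha-thrombin protein · Reagent – Boc-VPR-AMC substrate, 15 µM final · Compound – 5 µM single dose in 0.2% DMSO · Schedule – reaction at room temperature · Technique – AMC fluorescence at 355 nm excitation and 460 nm emission · Read-out basis – % inhibition relative to enzyme controls and enzyme-free blanks · Control set – no-compound enzyme wells and no-enzyme blanks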
# * = called active by the depositor; i = inactive; nt = no result shown. This is a sample that favours compounds with a hit; in the whole collection about 1.4% have one here.
SMILES,FXIa inh 1536,FXIIa inh,m-calpain inh,KLK5 inh,Thrombin inh
O=C(COC(=O)c1ccc([N+](=O)[O-])s1)Nc1cccc(S(=O)(=O)NC2=NCCCCC2)c1,6,6,0,2,45*
O=C(NCC1CCCO1)C(c1ccc(F)cc1)N(C(=O)Cn1nnc(-c2ccc(F)cc2)n1)c1cccc(O)c1 (configuration not stated),-4,5,-22,-3,-1
O=C(O)c1cccc(N/N=C/C2=C(Cl)c3cc(Cl)ccc3SC2)c1,1,4,58*,-2,2
Cc1cccc(Oc2ccc(Cl)cc2N)c1,3,8,50*,0,2
CCOC(=O)Cn1c(=O)oc2cc(S(=O)(=O)NCCCc3ccccc3)ccc21,4,12,-38,-9,2
O=C(CSc1cccc(C(F)(F)F)c1)NCc1ccccc1,11,6,26,-7,-5
CCN1CCN(C(=O)Nc2ccccc2OC)CC1,4,11,29,83*,31
COc1ccccc1C1C=C(c2ccc(Cl)cc2)Nc2nc(N3C(=O)CCC3=O)nn21 (configuration not stated),3,13,-286,-34,50*
Cc1cc(C)cc(N=c2c([N+](=O)[O-])nn(-c3ccc4c(c3)OCCO4)n2O)c1,-1,10,-12,-17,2
CN1CCN(S(=O)C23CC4CC(CC(C4)C2)C3)CC1 (configuration not stated),1,6,-11,4,-1
O=C(CN1C(=O)NC2(CCCC2)C1=O)Nc1ccccc1F,-3,-2,12,-8,-5
Cc1ccc(Nc2nc(-c3sc(NC(=O)c4ccco4)nc3C)cs2)cc1,14,16,-277,54*,11
Clc1ccc(OCc2nc(-c3ccccn3)no2)c(Br)c1,8,23,-5,0,5
Cn1c(SCC(=O)NNC(=S)Nc2ccccc2)nnc1-c1ccncc1,-1,8,-8,-4,50*
CC(=O)NS(=O)(=O)c1ccc(NC(=S)NC(=O)c2ccco2)cc1,18,43*,15,4,1
O=C(N/C(=C\c1cccc([N+](=O)[O-])c1)C(=O)N(CCO)CCO)c1ccco1,0,7,-21,3,-1
CCc1ccccc1NC(=O)c1nnn(CC(=O)Nc2cccc(C)c2)c1N,-9,-2,3,43*,-10
Cc1ccccc1OCc1nc2ccccc2c(=O)n1/N=C/c1c[nH]c2ccccc12,2,12,-17,-15,-5
Cc1c(N=C/C=C2\N(C)c3ccccc3C2(C)C)c(=O)n(-c2ccccc2)n1C,-2,1,24,8,-2
O=C(CCn1c(=O)[nH]c2ccsc2c1=O)NCc1ccc(F)cc1,0,9,52*,-1,-5
CN(C)c1ccc(N=Nc2ccccc2C(=O)OCC(=O)NCC2CCCCC2)cc1,7,21,45,48*,11
CCCCNC(=O)Cc1coc2ccc3ccccc3c12,1,20,11,58*,8
O=S(N1CCc2ccccc21)C12CC3CC(CC(C3)C1)C2 (configuration not stated),-8,-10,103*,-30,0
c1ccc(CSc2ncnc3sccc23)cc1,25,37,21,42*,37
Cc1cc(C)cc(NC(=O)c2ccc(Cn3nc(C)c(Cl)c3C)o2)c1,4,31,40,120*,21
SMILES,FXIa inh 1536,FXIIa inh,m-calpain inh,KLK5 inh,Thrombin inh
C=C(C)CN(CC)C(=O)CC1C(=O)NCCN1CC(C)(C)C (configuration not stated),4,6,0,1,44*
COc1ccc(CNc2nc(-c3cccnc3)nn2S(C)(=O)=O)cc1,1,8,17,3,1
CC(C)(C)c1[nH]c2ccccc2c1/C=N/O,0,8,-10,32,-2
O=C(O)c1cccc(N2CCCC2)c1,-8,-9,-252,128*,-1
Nc1cc(N)nc(CS)n1,-5,2,1,10,-1
S=C(NCCCN1CCOCC1)Nc1ccc(Cl)cc1,-7,1,17,-10,-13
CS(=O)(=O)n1nc(-c2cccnc2)nc1NCc1ccccc1,7,13,14,-1,4
Cc1ccc(NC(=O)CSc2nsc(SCC(=O)Nc3ccc(C)cc3C)c2C#N)c(C)c1,-10,-5,51*,4,24
COc1ccc(OC)c(NC(=O)CSc2ccc3ccccc3c2)c1,7,18,21,1,3
O=C(NC(Cc1ccccc1)C(=O)O)OCc1ccccc1 (configuration not stated),-1,4,26,-3,-7
CCOC(=O)N1CCN(C(=O)CSc2nnc(CNC(=O)c3c(F)cccc3Cl)o2)CC1,-1,22,23,42*,13
CCOC(=O)c1cc2sccc2n1CC(=O)O,4,16,2,17,6
CC1Cc2ccccc2N1C(=O)C1CCCCN1S(=O)(=O)c1ccccc1 (configuration not stated),14,31,28,41*,32
CCCNC(=S)N1CC2(C)CN(C(=O)C(=O)OCC)CC(C)(C1)C2=O,12,14,-6,2,-5
O=C(N/N=C/c1ccc2cccnc2c1)c1nc2ccccc2c(=O)[nH]1,-1,4,-124,-15,-9
COC1(C)CC2C(CC1OC(=O)c1cc([N+](=O)[O-])cc([N+](=O)[O-])c1)C2(C)C (configuration not stated),11,13,33,-19,1
O=C1c2ccccc2C(=O)N1CSc1nnnn1-c1ccccc1,11,9,-1,2,-5
Cc1cc(Cl)ccc1NNC(=O)c1cccs1,4,5,4,-3,3
COc1ccc(NC(=O)c2oc3ccc(S(=O)(=O)N4CCC5(CC4)OCCO5)cc3c2C)cc1,11,15,-120,100*,8
Cc1ccccc1NC(=O)COC(=O)CCc1ccccc1,-1,13,64*,-3,-2
CC(c1ccc(F)cc1)n1c(-c2cccs2)n[nH]c1=S (configuration not stated),35,nt,-38,71*,33
C#CCOCCOCCOCCNc1nc(N2CCN(C(=O)Cn3cc(CC(C)O)nn3)CC2)nc(N2CCN(C(=O)[C@H](C)n3cc(CCCN=C(N)N)nn3)CC2)n1 (some centres not stated),3,9,19,-7,40*
Cn1cc(S(=O)(=O)c2ccccc2)n(C)c1=O,0,8,3,-3,5
COc1ccc(-c2csc(NC(=O)COC(=O)C3=COCCO3)n2)cc1,-4,4,-17,-3,-10
Cc1ccc(C(=O)N/C(=C/c2ccc(F)cc2)C(=O)NCc2ccncc2)cc1,13,12,0,-19,-2
CCNC(=S)N(CCc1c(C)[nH]c2ccc(Cl)cc12)Cc1ccco1,-4,6,59*,-1,-16
COc1ccc(C2C(C(C)=O)=C(O)C(=O)N2c2nc3ccccc3s2)cc1OC (configuration not stated),-2,5,-25,-5,6
